# Compounds with a hit are over-represented: about 1.7% of the library has one in this group of screens.
# Scp1 inh: Scp-1 phosphatase inhibitors, primary screen, biochemical, colorimetric, uHTS; Recombinant Scp1, phosphopeptide, malachite green phosphate absorbance; inhibition, % at 20 µM; 0.88% of 340,000 active; AID 493091, 2011;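 active means inhibition above about 50% at 20 µM, limit read from the data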;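 further: plate controls were DMSO wells with enzyme for no effect and wells lacking enzyme for full effect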
#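 Assay system: SCP-1 catalytic fragment, aa 76-261 | Buffer or medium: Tris acetate buffer pH 5.5 with MgCl2 and Tween-20 | Compound: One concentration, 20 µM, with 1.0% DMSO | Also added: Phospho 17-mer peptide substrate | Signal: Absorbance at 630 nm | Incubation: 45 min enzyme reaction at room temperature | Measure: % inhibition of SCP-1 phosphate liberation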
# Casp6 inh: human caspase-6 inhibitors, primary screen, biochemical, VEID-R110 fluorescence, single point, set 2. inhibition, % at 12.5 µM. 0.53% of 350,000 active. purified caspase-6, Z-VEID-R110 cleavage fluorescence. P55212. AID 686996, 2013;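 active means mean inhibition across replicates at least about 35%, with every replicate also reaching that limit, limit read from the data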;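 further: 0% = median of neutral control wells and 100% = no fluorescence left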
# Target sequence (P55212 24-179 limits assumed): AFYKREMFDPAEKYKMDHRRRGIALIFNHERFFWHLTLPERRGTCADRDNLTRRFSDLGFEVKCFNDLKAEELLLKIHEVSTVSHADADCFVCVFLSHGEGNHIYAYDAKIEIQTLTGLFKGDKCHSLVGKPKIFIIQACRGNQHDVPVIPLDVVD
# Target sequence (P55212 194-293 limits assumed): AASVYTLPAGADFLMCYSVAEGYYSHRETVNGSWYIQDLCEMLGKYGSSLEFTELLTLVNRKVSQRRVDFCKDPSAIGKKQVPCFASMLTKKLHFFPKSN
# LMPTP inh: LMPTP phosphatase inhibitors, primary screen, biochemical, fluorescence intensity, uHTS | Low molecular weight phosphotyrosine protein phosphatase (Homo sapiens), P24666 | recombinant LMPTP-A, OMFP fluorogenic substrate | inhibition, % at 20 µM | 0.22% of 360,000 active | AID 651560, 2012;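 active means compounds that cut the enzyme signal by at least half of the control window in the single-dose screen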;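 further: plate controls were DMSO wells with enzyme plus substrate for no effect and substrate without enzyme for full effect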
# Target sequence (P24666 whole entry, looked up): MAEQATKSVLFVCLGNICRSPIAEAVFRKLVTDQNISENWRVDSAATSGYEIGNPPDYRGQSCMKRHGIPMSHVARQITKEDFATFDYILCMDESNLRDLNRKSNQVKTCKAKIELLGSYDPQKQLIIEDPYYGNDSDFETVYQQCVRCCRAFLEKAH
#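 Test system: LMPTP-A, protein tyrosine phosphatase of low molecular weight; Input: 0.625 nM enzyme; Incubation: 50 min dark incubation at room temperature; Signal: endpoint fluorescence intensity from OMFP dephosphorylation; Read-out basis: % inhibition versus control wells.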
# SUMO1 PPI mod: modulators of SUMO1 protein-protein interactions, primary screen, biochemical, uHTS; inhibition, % at 20 µM; 0.33% of 360,000 active; SUMO1 binding to a labelled peptide, TR-FRET, 1 h; in the data active means inhibition above about 37%
# Target sequence (P63165 whole entry, looked up): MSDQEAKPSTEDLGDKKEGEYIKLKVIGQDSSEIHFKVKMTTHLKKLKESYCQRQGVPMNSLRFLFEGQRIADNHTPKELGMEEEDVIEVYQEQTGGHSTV
# DNMT1 inh: human DNMT1 methyltransferase inhibitors, primary screen, biochemical, molecular beacon, fluorescence, HinP1I cleavage, uHTS | inhibition (reported as % activation of signal), % at 10 µM | AID 588458, 2011 | 0.83% of 360,000 active; in the data active means inhibition above about 50%
# STEP inh: STEP phosphatase inhibitors, primary screen, biochemical, fluorescence intensity, uHTS; recombinant STEP, OMFP fluorogenic substrate; AID 588621, 2011; Tyrosine-protein phosphatase non-receptor type 5 (Homo sapiens), P54829; 0.25% of 360,000 active; inhibition, % at 20 µM;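 active means inhibition at 20 µM, scaled per plate between control wells, above about 37%, limit read from the data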;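 further: 0% = DMSO with enzyme and substrate and 100% = substrate only without enzyme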
#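 Test system: STEP tyrosine phosphatase / Reagent: OMFP at 25 µM / Doses: 20 µM, 1% DMSO / Read-out: percent inhibition scaled to no-enzyme and uninhibited-enzyme controls, plate-pattern corrected / Detection: FITC-channel fluorescence of OMFP product / Medium: Bis-Tris buffer pH 6.0, 2.5 mM DTT, 0.005% Tween 20 / Schedule: 20 min at room temperature, dark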
# Scp1 confirm: Scp-1 phosphatase inhibitors, retest, confirmation, biochemical, colorimetric, single concentration; shares compounds with Scp1 inh; recombinant SCP-1 catalytic domain, phosphate release, malachite green absorbance; inhibition, % at 20 µM; 61% of 2,500 active; AID 540281, 2011;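 further: plate controls were DMSO with enzyme for no effect and buffer wells lacking enzyme for full effect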
# MG interference: colorimetric readout interference by compounds, confirmation, artefact control for Scp-1 inhibitor project, biochemical, single concentration. shares compounds with Scp1 inh. Colorimetric interference counterscreen, malachite green absorbance 630 nm. apparent inhibition (interference), % at 20 µM. 2,500 tested, under 10 active;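 further: compounds added after enzyme reaction finished so only phosphate colour detection is probed; plate controls were DMSO wells with completed Scp-1 reaction for no effect and substrate wells lacking enzyme for full effect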
# Scp1 DSF: Scp-1 binding by thermal shift, confirmation, orthogonal assay for Scp-1 inhibitor project, biophysical, differential scanning fluorimetry; thermal shift relative to vanadate control, % at 40 µM; shares compounds with Scp1 inh; 25% of 1,500 active; Recombinant SCP1, Sypro Orange thermal shift Tm;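 active means substances whose mean melting-temperature shift, as a percentage of the reference inhibitor's shift, reaches about 5.3%, limit read from the data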;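 further: 0% = Tm of DMSO wells and 100% = Tm with sodium orthovanadate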
# Starred values were filed as active, the others as inactive; . = not tested or not shown.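 How the source made its calls, unless noted: active means inhibition of at least 30% at 20 µM; inactive means the rest.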
SMILES,Scp1 inh,Casp6 inh,LMPTP inh,SUMO1 PPI mod,DNMT1 inh,STEP inh,Scp1 confirm,MG interference,Scp1 DSF
COC(=O)c1ccc(Cn2c(O)c(N=NC(N)=S)c3ccccc32)o1,60.0*,2.4,3.4,-25.5,39.9,2.3,-11.8,-20.5,.
O=C(/C=C/c1ccco1)NCC(=O)N/N=C/c1ccc([N+](=O)[O-])cc1,76.0*,2.8,37.6,-15.2,39.8,4.0,79.5*,-2.7,6.6*
CC(C)(C)C(=O)O/N=C1/C(=O)N(c2ccccc2)c2ccccc21,89.5*,.,4.4,-17.0,22.5,12.8,74.3*,-14.5,-15.6
O=C(CSc1nnc(COc2ccccc2)n1Cc1ccco1)NCc1ccco1,87.6*,.,5.1,4.5,32.5,1.8,67.3*,-11.4,-13.2
O=C(c1ccc(Cl)cc1)C1CCCN(Cc2cccn2-c2ccccn2)C1 (stereo unspecified),-2.1,-5.8,-0.9,0.8,0.9,-1.9,.,.,.
Clc1ccccc1OCc1nn2c(-c3ccncc3)nnc2s1,-0.1,.,-0.2,-0.3,-1.6,3.8,.,.,.
Fc1ccc(Oc2ccnc(Cl)n2)c(Cl)c1,50.6*,-1.3,.,.,.,.,-6.2,-9.0,.
O=C(O)c1ccc(/C=N/n2c(C3CCCCC3)n[nH]c2=S)cc1,0.1,-5.9,-1.8,-4.0,1.5,-2.4,.,.,.
CCOC(=O)C1CCN(c2c(NCCCN(CC)Cc3ccccc3)c(=O)c2=O)CC1,-11.2,.,-1.7,-2.5,-0.7,0.3,.,.,.
COc1ccc(CCCc2nnc(SCC(=O)Nc3ccc(C)c(C)c3)o2)cc1,89.6*,.,-0.4,-0.2,-0.7,-3.2,-3.2,-15.1,.
O=C(N/N=C/c1cn(-c2ccccc2)nc1-c1ccc2c(c1)OCCO2)c1ccncc1,75.2*,1.4,30.6,2.3,1.9,8.8,57.2*,-14.5,-14.7
CCOC(Cn1c(SCc2cc(C(C)=O)ccc2OC)nc2ccccc2c1=O)OCC,-1.9,-0.7,-1.1,-6.8,24.2,-1.9,.,.,.
N#C/C(=C/c1ccc(-c2ccc(C(=O)O)c(Cl)c2)o1)C(=O)NCC1CCCO1 (stereo unspecified),105.9*,4.7,-2.2,-3.9,10.8,0.3,55.0*,-12.6,-12.2
O=C(Nc1ccc(C(=O)O)cc1)Nc1ccc([N+](=O)[O-])cc1,-16.1,0.8,0.1,-25.0,-0.1,-2.5,.,.,.
O=C(NCc1ccc2c(c1)OCO2)C1CC(=O)N(c2ccc(O)cc2)C1 (stereo unspecified),3.6,.,-1.2,-2.1,1.6,-0.2,.,.,.
C/C(N)=C(/C#N)C(=O)CSc1nnc(Nc2cccc(C)c2)s1,64.0*,5.3,8.1,10.4,23.0,2.6,74.3*,-4.6,-1.9
N/C(=N\OC(=O)c1ccc(Br)cc1)c1cccc([N+](=O)[O-])c1,64.8*,2.8,0.2,-21.5,9.7,1.9,62.3*,-18.9,1.3
COCCNC(=O)C(C)N(c1ccc(Oc2ccccc2)cc1)S(C)(=O)=O (stereo unspecified),-6.0,.,-4.9,-2.3,3.4,-1.4,.,.,.
Cc1cc(NC(=O)CSc2nnc(COc3ccccc3)n2Cc2ccco2)no1,-4.0,.,-3.0,-4.2,7.1,-1.4,.,.,.
O=C(CCN1C(=O)C2C3C=CC(C3)C2C1=O)NCc1cccnc1 (stereo unspecified),60.5*,.,-0.4,-0.4,2.3,-1.8,-10.9,-15.0,.
NC(=O)c1cc([N+](=O)[O-])ccc1NCc1cccc(N)c1,1.7,-3.5,-1.6,-29.2,-0.5,-2.3,.,.,.
CCc1ccc(CNCCNC(=O)c2ccco2)cc1,-15.2,6.7,5.7,-17.1,2.5,2.6,.,.,.
CCOC(=O)/C=C1\CN(C(C)c2ccccc2)S(=O)(=O)c2ccccc21 (stereo unspecified),84.2*,3.4,0.5,-3.3,3.1,2.1,45.6*,-18.3,-19.5
CCOC(=O)NC1=NCC(C)(C)S1,2.2,0.4,-2.1,-2.5,3.6,-1.2,.,.,.
CNC(=O)C(=O)Nc1ccc2c(c1)N(S(=O)(=O)c1cccs1)CCC2,53.8*,1.1,0.0,7.1,0.1,-1.9,-21.5,-18.1,.
SMILES,Scp1 inh,Casp6 inh,LMPTP inh,SUMO1 PPI mod,DNMT1 inh,STEP inh,Scp1 confirm,MG interference,Scp1 DSF
Cc1cc(N)n(-c2ncnc3scc(-c4ccccc4)c23)n1,-6.7,.,-1.6,0.7,-0.5,-0.4,.,.,.
O=C(COC(=O)CNC(=O)c1cccc(OC(F)F)c1)NCc1ccc2c(c1)OCO2,-6.5,-2.7,-0.9,-2.7,-1.5,-3.2,.,.,.
CCCCCCCCCCCCCCCC[n+]1cccc2ccccc21,75.2*,-152.0,3.8,82.8*,-8.0,17.6,.,.,.
N#Cc1c(N)nc2c(c1N)CC(CO)O2 (stereo unspecified),56.3*,.,-0.2,3.4,0.0,-1.8,9.5,1.7,.
CCOC(=O)CN1C(=O)N[C@H](c2ccc(Br)cc2)C(C(C)=O)=C1C,76.2*,-3.2,-1.6,-4.6,-1.0,-3.6,17.6,1.4,.
O=C1c2ccccc2C(=O)N1c1nc2nccc(-c3ccccc3)n2n1,101.3*,.,-1.5,-1.6,3.6,23.6,21.1,-19.9,.
N#Cc1ccc(NC(=O)c2sc3cc(C(F)(F)F)cnc3c2-c2cccs2)cc1,-12.0,.,-0.5,55.9*,0.1,2.2,.,.,.
O=C(O)c1cc(-c2ccc(/C=N/NC(=S)Nc3ccccc3)o2)ccc1Cl,52.2*,.,0.9,21.6,17.9,1.1,59.3*,-1.9,12.2*

# Assay outcomes: PubChem BioAssay, several laboratories
